# Measurements as given in ChEMBL document CHEMBL4270631, “Design, synthesis and in vitro anti-Zika virus evaluation of novel Sinefungin derivatives” (Eur J Med Chem, 2018).
# Key:
# [1] = Inhibition of recombinant N-terminal GST-tagged Dengue virus 3 NS5 N7-MTase activity expressed in Escherichia coli BL21 by scintillation proximity assay; design: species or system dengue virus type 3
# [2] = Inhibition of recombinant N-terminal GST-tagged Dengue virus 3 2'-O-MTase activity expressed in Escherichia coli BL21 by scintillation proximity assay; design: species or system dengue virus type 3
# [3] = Inhibition of recombinant N-terminal GST-tagged Dengue virus 3 NS5 N7-MTase F133A mutant expressed in Escherichia coli BL21 by scintillation proximity assay; design: species or system dengue virus type 3
# [4] = Inhibition of recombinant N-terminal GST-tagged Dengue virus 3 2'-O-MTase F133A mutant expressed in Escherichia coli BL21 by scintillation proximity assay; design: species or system dengue virus type 3
# [5] = target: DNA (cytosine-5)-methyltransferase 1 (Homo sapiens, UniProt P26358); test: Inhibition of human DNMT1A using double-stranded hemi-DNA oligonucleotide as substrate measured after 40 mins by [3H]methyl incorporation assay
# DNA (cytosine-5)-methyltransferase 1, sequence (P26358 whole entry, the tested form may be a part): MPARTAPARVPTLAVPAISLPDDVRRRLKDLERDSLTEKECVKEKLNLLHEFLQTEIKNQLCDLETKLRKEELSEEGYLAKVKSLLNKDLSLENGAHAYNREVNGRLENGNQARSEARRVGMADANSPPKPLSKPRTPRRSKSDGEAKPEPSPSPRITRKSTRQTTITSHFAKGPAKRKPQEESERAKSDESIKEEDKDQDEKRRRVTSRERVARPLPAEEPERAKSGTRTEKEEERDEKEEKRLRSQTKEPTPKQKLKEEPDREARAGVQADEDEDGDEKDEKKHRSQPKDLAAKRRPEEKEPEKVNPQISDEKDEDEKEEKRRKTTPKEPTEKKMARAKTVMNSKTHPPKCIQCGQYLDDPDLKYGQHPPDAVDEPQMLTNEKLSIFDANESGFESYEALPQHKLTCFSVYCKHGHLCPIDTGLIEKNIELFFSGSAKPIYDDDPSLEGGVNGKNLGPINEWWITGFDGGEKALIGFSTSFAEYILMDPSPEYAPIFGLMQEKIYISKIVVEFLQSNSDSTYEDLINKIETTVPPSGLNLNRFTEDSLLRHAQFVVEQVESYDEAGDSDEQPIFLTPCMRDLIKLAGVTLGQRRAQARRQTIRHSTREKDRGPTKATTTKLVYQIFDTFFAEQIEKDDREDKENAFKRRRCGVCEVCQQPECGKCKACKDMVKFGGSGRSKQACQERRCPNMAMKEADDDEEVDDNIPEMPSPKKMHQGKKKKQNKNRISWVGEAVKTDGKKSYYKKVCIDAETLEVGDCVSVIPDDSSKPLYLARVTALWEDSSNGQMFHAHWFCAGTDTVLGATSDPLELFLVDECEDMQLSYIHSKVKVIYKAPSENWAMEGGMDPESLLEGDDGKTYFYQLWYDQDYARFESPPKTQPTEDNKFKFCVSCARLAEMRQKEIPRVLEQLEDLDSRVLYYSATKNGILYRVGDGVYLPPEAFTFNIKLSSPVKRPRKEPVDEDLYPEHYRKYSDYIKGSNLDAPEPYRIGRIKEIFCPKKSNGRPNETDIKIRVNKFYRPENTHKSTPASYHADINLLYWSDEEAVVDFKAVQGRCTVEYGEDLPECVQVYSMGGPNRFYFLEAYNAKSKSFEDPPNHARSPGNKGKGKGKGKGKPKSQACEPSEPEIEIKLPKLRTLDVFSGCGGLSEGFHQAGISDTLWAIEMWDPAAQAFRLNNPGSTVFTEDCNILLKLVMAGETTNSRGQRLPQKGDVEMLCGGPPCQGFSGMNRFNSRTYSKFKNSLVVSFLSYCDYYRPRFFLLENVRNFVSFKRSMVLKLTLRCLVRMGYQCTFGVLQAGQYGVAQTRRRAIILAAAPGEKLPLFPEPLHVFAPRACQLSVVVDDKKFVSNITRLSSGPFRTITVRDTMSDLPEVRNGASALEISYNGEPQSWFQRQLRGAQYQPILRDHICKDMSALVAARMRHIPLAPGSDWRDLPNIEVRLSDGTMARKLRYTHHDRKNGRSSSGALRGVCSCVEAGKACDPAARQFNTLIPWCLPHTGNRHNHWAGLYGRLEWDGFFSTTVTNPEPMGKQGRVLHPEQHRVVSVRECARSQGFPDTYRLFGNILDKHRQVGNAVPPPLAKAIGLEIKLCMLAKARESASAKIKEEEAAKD
# [6] = target: mRNA cap guanine-N(7) methyltransferase (Homo sapiens, UniProt O43148); test: Inhibition of recombinant human N-terminal His-tagged RNMT (1 to 476 residues) expressed in Escherichia coli BL21 using 5'-GpppAGAACCUG-biotin-TEG-3 as substrate after 10 mins by [3H]methyl incorporation assay
# mRNA cap guanine-N(7) methyltransferase, sequence (O43148 whole entry, the tested form may be a part): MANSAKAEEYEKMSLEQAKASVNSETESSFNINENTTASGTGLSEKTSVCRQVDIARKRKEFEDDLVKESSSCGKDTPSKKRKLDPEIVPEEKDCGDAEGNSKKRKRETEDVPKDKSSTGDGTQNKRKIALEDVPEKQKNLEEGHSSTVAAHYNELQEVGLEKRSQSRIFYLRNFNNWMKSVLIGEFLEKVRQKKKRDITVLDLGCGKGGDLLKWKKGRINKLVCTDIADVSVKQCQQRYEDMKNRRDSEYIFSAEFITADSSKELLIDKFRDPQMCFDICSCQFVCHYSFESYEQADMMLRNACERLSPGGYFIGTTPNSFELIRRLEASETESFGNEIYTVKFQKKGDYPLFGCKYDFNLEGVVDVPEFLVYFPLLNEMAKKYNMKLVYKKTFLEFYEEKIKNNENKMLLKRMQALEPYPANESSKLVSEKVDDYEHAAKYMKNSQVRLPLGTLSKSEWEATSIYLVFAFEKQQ
# Zika virus [7] = test: Antiviral activity against Zika virus SMGC infected in BHK cells assessed as inhibition of virus induced cytopathic effect after 8 days by CellTiter-Glo luminescent cell viability assay; format: functional, organism-based; details: 192 h
# In short: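 BHK cells seeded at 5,000/well in DMEM with 10% FBS and P/S, 24 h at 37°C, 5% CO₂, then switched to maintenance medium (DMEM, 2% FBS, P/S). Vero-grown ZIKV diluted to 100TCID₅₀ added with compounds in 3-fold dilutions from 50 μM; incubated 8 days until 100% CPE; viability read by CellTiter-Glo luminescence; IC50 calculated from curves.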
# [8] = Cytotoxicity against BHK cells after 8 days by CellTiter-Glo assay; format: cell-based, Mesocricetus auratus; details: hamster
# In short: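 BHK cells seeded at 5,000/well, allowed 24 h recovery, then given maintenance medium (DMEM, 2% FBS, P/S) containing compound in 3-fold dilutions from 200 μM to 0.09 μM, or drug-free. Viability read by CellTiter-Glo luminescence after 8 days' exposure; CC50 calculated from curves.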
# [9] = Selectivity index, ratio of CC50 for BHK cells to IC50 for Zika virus SMGC infected in BHK cells; format: toxicity, cell-based; details: hamster, BHK cells infected with Zika virus SMGC, read-out: Ratio CC50/IC50
# In short: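 Ratio of CC50 from 8-day CellTiter-Glo viability of uninfected BHK cells (compound 200–0.09 μM) to IC50 from 8-day protection of BHK cells against 100TCID₅₀ ZIKV-induced CPE (compound from 50 μM, 3-fold dilutions), both in DMEM with 2% FBS.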
# Zika virus [10] = test: Potency index, ratio of EPZ004777 IC50 to test compound IC50 for Zika virus SMGC infected in BHK cells; format: functional
Structure (SMILES),IC50 (Zika virus [7]) [µM],CC50 at 192 h [8] [µM],selectivity ratio [9],also measured
N[C@@H](CCSC[C@H]1O[C@@H](n2cnc3c(NCc4cccc(Cl)c4)ncnc32)[C@H](O)[C@@H]1O)C(=O)O,–,–,–,Ki [1]: 0.002 to 0.24 µM; Ki [2]: 0.002 to 0.24 µM; Ki [3]: 0.044 to 5.68 µM; Ki [4]: 0.044 to 5.68 µM; Ki [5]: > 50 µM; Ki [6]: > 50 µM
CC(C)N(CCCNC(=O)Nc1ccc(C(C)(C)C)cc1)C[C@H]1O[C@@H](n2ccc3c(N)ncnc32)[C@H](O)[C@@H]1O,35.2,> 200,> 5.68,–
CC(C)N(CCCNC(=O)Nc1ccc(C(F)(F)F)cc1)C[C@H]1O[C@@H](n2cnc3c(NCc4cccc(F)c4)ncnc32)[C@H](O)[C@@H]1O,6.46,20.3,3.14,Ratio IC50 (Zika virus [10]): 5 - 7.7
CC(C)N(CCCNC(=O)NC(C)(C)C)C[C@H]1O[C@@H](n2cnc3c(NCc4cccc(F)c4)ncnc32)[C@H](O)[C@@H]1O,> 50,–,–,–
CC(C)N(CCCNC(=O)Nc1ccc(C(C)(C)C)cc1)C[C@H]1O[C@@H](n2cnc3c(NCc4cccc(Cl)c4)ncnc32)[C@H](O)[C@@H]1O,–,6.73,–,–
CC(C)N(CCCO)C[C@H]1O[C@@H](n2cnc3c(NCc4cccc(F)c4)ncnc32)[C@H](O)[C@@H]1O,> 50,–,–,–
COc1ccc(NC(=O)NCCCN(C[C@H]2O[C@@H](n3cnc4c(NCc5cccc(F)c5)ncnc43)[C@H](O)[C@@H]2O)C(C)C)cc1,> 50,–,–,–
CC(C)N(CCCNC(=O)Nc1ccc(F)cc1)C[C@H]1O[C@@H](n2cnc3c(NCc4cccc(Cl)c4)ncnc32)[C@H](O)[C@@H]1O,15.3,20,1.31,–
COC(=O)CCN(C[C@H]1O[C@@H](n2cnc3c(NCc4cccc(F)c4)ncnc32)[C@H](O)[C@@H]1O)C(C)C,> 50,–,–,–
CC(C)N(CCCN)C[C@H]1O[C@@H](n2cnc3c(NCc4cccc(F)c4)ncnc32)[C@H](O)[C@@H]1O,> 50,–,–,–
CC(C)N(CCCNC(=O)NC(C)(C)C)C[C@H]1O[C@@H](n2cnc3c(NCc4cccc(Cl)c4)ncnc32)[C@H](O)[C@@H]1O,20.6,58.5,2.84,–
CC(C)N(CCCNC(=O)Nc1ccc(F)cc1)C[C@H]1O[C@@H](n2cnc3c(NCc4cccc(F)c4)ncnc32)[C@H](O)[C@@H]1O,> 50,–,–,–
CC(C)NC[C@H]1O[C@@H](n2cnc3c(NCc4cccc(Cl)c4)ncnc32)[C@H](O)[C@@H]1O,6.33,29.4,4.64,–
CC(C)N(CCCNC(=O)Nc1cccc(C(F)(F)F)c1)C[C@H]1O[C@@H](n2cnc3c(NCc4cccc(F)c4)ncnc32)[C@H](O)[C@@H]1O,6.99,12.9,1.84,Ratio IC50 (Zika virus [10]): 5 - 7.7
CC(C)N(CCCNC(=O)NC1CCCCC1)C[C@H]1O[C@@H](n2cnc3c(NCc4cccc(F)c4)ncnc32)[C@H](O)[C@@H]1O,> 50,–,–,–
CC(C)N(CCCNC(=O)Nc1ccc(C(C)(C)C)cc1)C[C@H]1O[C@@H](n2cnc3c(NCc4cccc(F)c4)ncnc32)[C@H](O)[C@@H]1O,6.65,18.7,2.81,Ratio IC50 (Zika virus [10]): 5 - 7.7
CC(C)N(CCCNC(=O)Nc1cccc(C(F)(F)F)c1)C[C@H]1O[C@@H](n2cnc3c(NCc4cccc(Cl)c4)ncnc32)[C@H](O)[C@@H]1O,4.56,5.88,1.29,Ratio IC50 (Zika virus [10]): 5 - 7.7
COc1ccc(NC(=O)NCCCN(C[C@H]2O[C@@H](n3cnc4c(NCc5cccc(Cl)c5)ncnc43)[C@H](O)[C@@H]2O)C(C)C)cc1,> 50,–,–,–
COC(=O)CCN(C[C@H]1O[C@@H](n2cnc3c(NCc4cccc(Cl)c4)ncnc32)[C@H](O)[C@@H]1O)C(C)C,> 50,–,–,–
CC(C)N(CCCNC(=O)NC1CCCCC1)C[C@H]1O[C@@H](n2cnc3c(NCc4cccc(Cl)c4)ncnc32)[C@H](O)[C@@H]1O,12.2,57.6,4.7,–
CC(C)N(CCCO)C[C@H]1O[C@@H](n2cnc3c(NCc4cccc(Cl)c4)ncnc32)[C@H](O)[C@@H]1O,27.5,70.6,2.57,–
Cc1ccc(NC(=O)NCCCN(C[C@H]2O[C@@H](n3cnc4c(NCc5cccc(F)c5)ncnc43)[C@H](O)[C@@H]2O)C(C)C)cc1,> 50,–,–,–
CC(C)NC[C@H]1O[C@@H](n2cnc3c(NCc4cccc(F)c4)ncnc32)[C@H](O)[C@@H]1O,30,> 200,> 6.67,–
CC(C)N(CCCN)C[C@H]1O[C@@H](n2cnc3c(NCc4cccc(Cl)c4)ncnc32)[C@H](O)[C@@H]1O,> 50,–,–,–
CC(C)N(CCCNC(=O)Nc1ccc(C(F)(F)F)cc1)C[C@H]1O[C@@H](n2cnc3c(NCc4cccc(Cl)c4)ncnc32)[C@H](O)[C@@H]1O,–,6.35,–,–
Cc1ccc(NC(=O)NCCCN(C[C@H]2O[C@@H](n3cnc4c(NCc5cccc(Cl)c5)ncnc43)[C@H](O)[C@@H]2O)C(C)C)cc1,5.8,19.1,3.29,Ratio IC50 (Zika virus [10]): 5 - 7.7
Nc1ncnc2c1ncn2[C@@H]1O[C@H](C[C@@H](N)CC[C@H](N)C(=O)O)[C@@H](O)[C@H]1O [SINEFUNGIN],> 50,–,–,–
